The test system of one test is MCF7. The experiment in a line: Cytotoxicity against human MCF7 cells assessed as reduction in cell viability after 72 hrs by MTT assay. Format: functional, cell-based. The note with it: MCF7, 72 h. Summed up:
(§1)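 MCF-7 and HepG2 cells in exponential growth were trypsinized and seeded at 1000–2000 cells/well, then incubated 24 h at 37 °C. Compound exposure was 72 h at 0.1, 10, 100 and 1000 μM. Cells took up 5% MTT for 2 h, and formazan was dissolved in acidified isopropanol for 30 min at room temperature. A570 was read, viability expressed as % of control, and IC50 obtained by curve fitting.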

Test [1] deals with HepG2. Briefly: Cytotoxicity against human HepG2 cells assessed as reduction in cell viability after 72 hrs by MTT assay. In kind it is functional, cell-based. The note with it: HepG2, 72 h. Summed up: as §1
Test [2] has as its system HepG2. The experiment in a line: Induction of apoptosis in human HepG2 cells at 0.4 uM after 24 hrs by Annexin V/propidium iodide double staining-based flow cytometry (reference value: 0.84%). In kind it is functional. Summed up:
(§2)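 MCF-7 exposed at 1.4 μM or HepG2 at 0.4 μM for 24 or 48 h. Cells were collected in PBS, fixed in ice-cold 70% ethanol, washed, then resuspended in PI staining solution containing 0.1 mg/mL RNase plus PE-Annexin V. Staining was 10 min in the dark at 37 °C, followed by FACSCalibur flow cytometry.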
In general terms: In flow cytometry, cells or beads pass a laser one at a time.

The test system of test [3] is HepG2. The experiment in a line: Induction of apoptosis in human HepG2 cells at 0.4 uM after 48 hrs by Annexin V/propidium iodide double staining-based flow cytometry (reference value: 0.84%). In kind it is functional. The essentials: as §2
Test [4] relates to HepG2. The experiment in a line: Cell cycle arrest in human HepG2 cells assessed as accumulation at G0/G1 phase at 0.4 uM after 24 hrs by propidium iodide staining-based flow cytometry (reference value: 73.11%). Format: functional.
Test [5] concerns HepG2. Briefly: Cell cycle arrest in human HepG2 cells assessed as accumulation at G0/G1 phase at 0.4 uM after 48 hrs by propidium iodide staining-based flow cytometry (reference value: 73.11%). In kind it is functional.
Test [6] has as its system HepG2. Briefly: Cell cycle arrest in human HepG2 cells assessed as accumulation at S phase at 0.4 uM after 24 hrs by propidium iodide staining-based flow cytometry (reference value: 21.69%). Format: functional.
The subject of test [7] is HepG2. The experiment in a line: Cell cycle arrest in human HepG2 cells assessed as accumulation at S phase at 0.4 uM after 48 hrs by propidium iodide staining-based flow cytometry (reference value: 21.69%). In kind it is functional.
The subject of test [8] is HepG2. The experiment in a line: Cell cycle arrest in human HepG2 cells assessed as accumulation at G2/M phase at 0.4 uM after 24 hrs by propidium iodide staining-based flow cytometry (reference value: 4.36%). Format: functional.
Test [9] deals with HepG2. Briefly: Cell cycle arrest in human HepG2 cells assessed as accumulation at G2/M phase at 0.4 uM after 48 hrs by propidium iodide staining-based flow cytometry (reference value: 4.36%). Format: functional.
In test [10] the test system is HepG2. Briefly: Induction of apoptosis in human HepG2 cells assessed as viable cells at 0.4 uM after 24 hrs by Annexin V/propidium iodide double staining-based flow cytometry (reference value: 99.16 %). Format: functional. As to conditions: HepG2, 24 h, read-out: Activity. The essentials:
as §2

Test [11] relates to HepG2. Briefly: Induction of apoptosis in human HepG2 cells assessed as early apoptotic cells at 0.4 uM after 24 hrs by Annexin V/propidium iodide double staining-based flow cytometry (reference value: 0.61 %). In kind it is functional. The essentials:
as §2

Test [12] deals with HepG2. Briefly: Induction of apoptosis in human HepG2 cells assessed as late apoptotic cells at 0.4 uM after 24 hrs by Annexin V/propidium iodide double staining-based flow cytometry (reference value: 0.14 %). Format: functional. Summed up:
as §2

For test [13], the system named is HepG2. The experiment in a line: Induction of apoptosis in human HepG2 cells assessed as necrotic cells at 0.4 uM after 24 hrs by Annexin V/propidium iodide double staining-based flow cytometry (reference value: 0.09 %). Format: functional. The essentials:
as §2

Test [14] concerns HepG2. Briefly: Induction of apoptosis in human HepG2 cells assessed as viable cells at 0.4 uM after 48 hrs by Annexin V/propidium iodide double staining-based flow cytometry (reference value: 99.16 %). In kind it is functional. The note with it: HepG2, 48 h, read-out: Activity. The essentials:
as §2

Test [15] has as its system HepG2. The experiment in a line: Induction of apoptosis in human HepG2 cells assessed as early apoptotic cells at 0.4 uM after 48 hrs by Annexin V/propidium iodide double staining-based flow cytometry (reference value: 0.61 %). In kind it is functional. The essentials: as §2
Test [16] has as its system HepG2. The experiment in a line: Induction of apoptosis in human HepG2 cells assessed as late apoptotic cells at 0.4 uM after 48 hrs by Annexin V/propidium iodide double staining-based flow cytometry (reference value: 0.14 %). In kind it is functional. Summed up:
as §2

For test [17], the system named is HepG2. The experiment in a line: Induction of apoptosis in human HepG2 cells assessed as necrotic cells at 0.4 uM after 48 hrs by Annexin V/propidium iodide double staining-based flow cytometry (reference value: 0.09 %). Format: functional. The essentials:
as §2

Test [18] concerns HepG2. The experiment in a line: Induction of apoptosis in human HepG2 cells assessed as caspase-3 activation at 0.4 uM after 10 mins by ELISA relative to control. Format: functional. Summed up: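 MCF-7 treated at 1.4 μM or HepG2 at 0.4 μM. Cells were trypsinized, rinsed in PBS, pelleted (105–106 cells) and resuspended in 1 mL PBS. Lysis was by three freeze/thaw cycles, followed by a 1500×g spin for 10 min at 2–8 °C. Active caspase-3 (cleaved at Asp175/Ser176) in the lysate was quantified by sandwich ELISA with an anti-rabbit HRP step, read at 450 nm, in pg/mL against control.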
(An ELISA detects its analyte on a solid surface through an enzyme-linked reagent.)

Test [19] addresses Cyclin-dependent kinase 2 (Homo sapiens) (UniProt P24941). The experiment in a line: Inhibition of CDK2 (unknown origin) at 0.004 uM by CDKN2A antibody-based spectrophotometry.
The target is the same in test [20]. Briefly: Inhibition of CDK2 (unknown origin) at 0.02 uM by CDKN2A antibody-based spectrophotometry.
Test [21] has the same target. The experiment in a line: Inhibition of CDK2 (unknown origin) at 0.1 uM by CDKN2A antibody-based spectrophotometry. Summed up:
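Sandwich enzyme immunoassay using a plate pre-coated with CDKN2A-specific antibody. Detection used a biotinylated anti-CDKN2A antibody, then avidin-HRP and substrate; the reaction was stopped and read at 450 nm. Compound levels tested were 0.004, 0.02, 0.1, 0.4 and 0.5 ug/mL, reported as % inhibition. IC50 was derived by Boltzmann sigmoidal nonlinear regression.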

The target is the same in test [22]. Briefly: Inhibition of CDK2 (unknown origin) at 0.4 uM by CDKN2A antibody-based spectrophotometry.
The target is the same in test [23]. Briefly: Inhibition of CDK2 (unknown origin) at 0.5 uM by CDKN2A antibody-based spectrophotometry.
Test [24] deals with Cyclin-dependent kinase inhibitor 1 (Homo sapiens) (UniProt P38936). Briefly: Activation of human P21cip1 at 0.40 uM using TMB as substrate by ELISA (reference value: 0%). The essentials: (§3)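 Sandwich ELISAs on treated cells for p21Cip1 and p27Kip1: antibody-coated wells, detecting antibody, then HRP conjugate, with incubation and washing between steps. TMB substrate, reaction stopped, absorbance read at 450 nm. Output is residual concentration in pg/mL, expressed as % activation over untreated control.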

In test [25] the target is Cyclin-dependent kinase inhibitor 1B (Homo sapiens) (UniProt P46527). The experiment in a line: Activation of human P27kip1 at 0.40 uM using TMB as substrate by ELISA (reference value: 0%). The essentials:
as §3

Data on five compounds can be found in ChEMBL document CHEMBL4130351, “Novel pyrazolopyrimidines: Synthesis, in vitro cytotoxic activity and mechanistic investigation” (Eur J Med Chem, 2017).

SMILES strings stand for the structures.

Chain of Cyclin-dependent kinase inhibitor 1 (Homo sapiens) (P38936 whole entry): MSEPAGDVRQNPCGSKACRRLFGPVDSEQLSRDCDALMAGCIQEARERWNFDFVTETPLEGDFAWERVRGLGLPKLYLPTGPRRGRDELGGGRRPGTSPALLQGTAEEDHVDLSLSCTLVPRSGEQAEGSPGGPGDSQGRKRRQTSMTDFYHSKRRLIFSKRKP
Chain of Cyclin-dependent kinase inhibitor 1B (Homo sapiens) (P46527 whole entry): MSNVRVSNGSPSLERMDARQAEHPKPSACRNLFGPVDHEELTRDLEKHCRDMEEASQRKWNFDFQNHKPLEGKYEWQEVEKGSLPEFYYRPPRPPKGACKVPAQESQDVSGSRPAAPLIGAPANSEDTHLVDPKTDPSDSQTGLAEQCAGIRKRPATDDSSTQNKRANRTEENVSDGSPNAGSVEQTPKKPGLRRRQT

Take `NS(=O)(=O)c1ccc(-n2ncc3c(=O)[nH]c(-c4ccc(Br)cc4)nc32)cc1`: the figures for the half-inhibitory concentration (IC50) with MCF7 and in the test on HepG2 [1] were 14.5 µM and 42.6 µM, respectively.
`COc1cccc2c1C(=O)c1c(O)c3c(c(O)c1C2=O)C[C@@](O)(C(=O)CO)C[C@@H]3O[C@H]1C[C@H](N)[C@H](O)[C@H](C)O1` [DOXORUBICIN]: the results for the IC50 with MCF7 and with HepG2 [1] were 1.02 µM and 0.9 µM, respectively.
In the case of `NS(=O)(=O)c1ccc(-n2ncc3c(=O)[nH]c(-c4ccc(Cl)cc4)nc32)cc1`, the concentration for half-maximal inhibition (IC50) (usually the concentration that gives 50% inhibition) in the test with MCF7 stood at 2.5 µM; in the test on HepG2 [1], 23.9 µM.
In the same order, the values of `COc1ccc(-c2nc3c(cnn3-c3ccc(S(N)(=O)=O)cc3)c(=O)[nH]2)cc1OC` are more than 100 µM and more than 100 µM.
Regarding `N=c1[nH]c(=O)[nH]c2c1cnn2-c1ccc(S(N)(=O)=O)cc1`, the half-inhibitory concentration (IC50) was more than 100 µM in the test on MCF7 and 0.4 µM in the test with HepG2 [1]. Further, the Activity in the test with HepG2 [2] was found to be 13.92%; in the test on HepG2 [3] it was 16.71%; in the test on HepG2 [4], 36.55%; with HepG2 [5] it was 9.62%; in the test on HepG2 [6] it was 25.66%; with HepG2 [7], 24.67%. For the same compound, the Activity in the test with HepG2 [8] turned out to be 23.78%; with HepG2 [9], 48.91%; with HepG2 [11], 7.64%; with HepG2 [12], 4.79%; in the test on HepG2 [13] it was 1.29%; in the test with HepG2 [15] it was 9.76%. For the same compound, the Activity was found to be 5.92% with HepG2 [16], 1.03% with HepG2 [17], 10.1% in test [24] and 8.5% in test [25]. In addition, the results for the viability at 0.4 µM in the test on HepG2 [10] and in the test on HepG2 [14] were 86.3% and 83.3%, respectively. Also, the “fold change (FC)” value in the test with HepG2 [18] turned out to be 36. Also, the inhibition (as a rule, the share of the control response that was lost under treatment) turned out to be 12.6% in test [19]; 39% in test [20]; 53.1% in test [21]; 68.8% in test [22]; 81.8% in [23].
